Data from ChEMBL document CHEMBL3091449, “Synthesis and antimicrobial profile of N-substituted imidazolium oximes and their monoquaternary salts against multidrug resistant bacteria” (2013).

Assays:
Format in all cases: functional
Aspergillus fumigatus = experiment: Antifungal activity against Aspergillus fumigatus FNSST 3833 assessed as diameter of zone of inhibition at 250 ug/disc after 72 hrs by disc diffusion method; conditions: FNSST 3833, 72 h, read-out: DIZ
How it was run: (§1)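 Fungi were grown overnight at 30 °C in Sabouraud dextrose broth to 10^4 cfu/mL, and 100 µL was spread on Sabouraud dextrose agar. 6 mm discs carried 250 µg (25 µL of a 10 mg/mL stock in 96% ethanol), with ethanol as the negative control. Incubation was at 30 °C for 48 h (yeast) or 72 h (molds). Zone diameter was read including the disc, in triplicate, mean ± SE.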

Clostridium perfringens [1] = experiment: Antibacterial activity against Clostridium perfringens FNSST 4999 assessed as diameter of zone of inhibition at 250 ug/disc after 24 hrs by disc diffusion method; conditions: FNSST 4999, 24 h, read-out: DIZ
How it was run: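 Disc diffusion per CLSI: 100 µL of 10^6 cfu/mL bacterial suspension spread on Mueller Hinton agar. 6 mm discs loaded with 25 µL of 10 mg/mL compound stock in 96% ethanol (250 µg/disc); ethanol as negative control. Incubated 24 h at 37 °C. Inhibition zone diameter measured in mm including the disc, triplicate, reported as mean ± SE.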

Pseudomonas aeruginosa [2] = experiment: Antibacterial activity against Pseudomonas aeruginosa FNSST 982 assessed as diameter of zone of inhibition at 250 ug/disc after 24 hrs by disc diffusion method; conditions: FNSST 982, 24 h, read-out: DIZ
How it was run: (§2)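 Bacteria were grown overnight at 37 °C in TSB to about 10^6 cfu/mL, and 100 µL was spread on Mueller Hinton agar. Sterile 6 mm discs were each loaded with 25 µL of a 10 mg/mL stock in 96% ethanol, giving 250 µg/disc. Ethanol served as the negative control. Plates were incubated 24 h at 37 °C. Inhibition zone diameter was measured including the disc, in triplicate, as mean ± SE.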

Klebsiella pneumoniae [3] = experiment: Antibacterial activity against Klebsiella pneumoniae FNSST 011 after 18 to 24 hrs by two-fold broth microdilution assay
How it was run: (§3)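 CLSI two-fold broth microdilution was used. Compounds were dissolved in DMSO, brought to 10 mg/mL in medium, then serially diluted in Mueller Hinton broth over 400–0.09 µg/mL. Overnight MHB cultures were diluted to 10^6 CFU/mL, and 10 µL was added per well. Plates were incubated 18–24 h at 37 °C, then 0.2 mg/mL INT was added for 30 min at 37 °C. MIC was the lowest concentration with no visible growth or pink colour, triplicate.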

Aeromonas hydrophila [4] = experiment: Antibacterial activity against Aeromonas hydrophila FNSST 014 after 18 to 24 hrs by two-fold broth microdilution assay; how it was run: as §3
Staphylococcus aureus [5] = experiment: Antibacterial activity against Staphylococcus aureus ATCC 25923 after 18 to 24 hrs by two-fold broth microdilution assay; how it was run: as §3
Pseudomonas aeruginosa [6] = experiment: Ratio of gentamicin MIC to compound MIC for Pseudomonas aeruginosa FNSST 982
Pseudomonas aeruginosa [7] = experiment: Ratio of cefotaxime MIC to compound MIC for Pseudomonas aeruginosa FNSST 982
Klebsiella pneumoniae [8] = experiment: Antibacterial activity against Klebsiella pneumoniae FNSST 011 assessed as diameter of zone of inhibition at 250 ug/disc after 24 hrs by disc diffusion method; conditions: FNSST 011, 24 h, read-out: DIZ; how it was run: as §2
Bacillus cereus [9] = experiment: Antibacterial activity against Bacillus cereus ATCC 11778 assessed as diameter of zone of inhibition at 250 ug/disc after 24 hrs by disc diffusion method; conditions: ATCC 11778, 24 h, read-out: DIZ; how it was run: as §2
Enterococcus faecalis [10] = experiment: Antibacterial activity against Enterococcus faecalis ATCC 29212 assessed as diameter of zone of inhibition at 250 ug/disc after 24 hrs by disc diffusion method; conditions: ATCC 29212, 24 h, read-out: DIZ; how it was run: as §2
Aeromonas hydrophila [11] = experiment: Antibacterial activity against Aeromonas hydrophila FNSST 014 assessed as diameter of zone of inhibition at 250 ug/disc after 24 hrs by disc diffusion method; conditions: FNSST 014, 24 h, read-out: DIZ; how it was run: as §2
Candida albicans = experiment: Antifungal activity against Candida albicans ATCC 10231 assessed as diameter of zone of inhibition at 250 ug/disc after 48 hrs by disc diffusion method; conditions: ATCC 10231, 48 h, read-out: DIZ; how it was run: as §1
Escherichia coli [12] = experiment: Ratio of gentamicin MIC to compound MIC for Escherichia coli FNSST 982
Escherichia coli [13] = experiment: Antibacterial activity against Escherichia coli FNSST 982 assessed as diameter of zone of inhibition at 250 ug/disc after 24 hrs by disc diffusion method; conditions: FNSST 982, 24 h, read-out: DIZ; how it was run: as §2
Staphylococcus aureus [14] = experiment: Antibacterial activity against Staphylococcus aureus ATCC 25923 assessed as diameter of zone of inhibition at 250 ug/disc after 24 hrs by disc diffusion method; conditions: ATCC 25923, 24 h, read-out: DIZ; how it was run: as §2
Bacillus cereus [15] = experiment: Antibacterial activity against Bacillus cereus ATCC 11778 after 18 to 24 hrs by two-fold broth microdilution assay; how it was run: as §3
Pseudomonas aeruginosa [16] = experiment: Antibacterial activity against Pseudomonas aeruginosa FNSST 982 after 18 to 24 hrs by two-fold broth microdilution assay; how it was run: as §3
Escherichia coli [17] = experiment: Antibacterial activity against Escherichia coli FNSST 982 after 18 to 24 hrs by two-fold broth microdilution assay; how it was run: as §3
Clostridium perfringens [18] = experiment: Antibacterial activity against Clostridium perfringens FNSST 4999 after 18 to 24 hrs by two-fold broth microdilution assay
How it was run: (§4)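 CLSI two-fold broth microdilution. Compounds dissolved in DMSO, 10 mg/mL stock, serially diluted to 400–0.09 µg/mL in Mueller Hinton broth. Wells inoculated with 10^6 CFU/mL bacteria and incubated 18–24 h at 37 °C. 0.2 mg/mL INT added for 30 min. MIC taken as the lowest concentration with no visible growth or pink colour. Triplicate.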

Enterococcus faecalis [19] = experiment: Antibacterial activity against Enterococcus faecalis ATCC 29212 after 18 to 24 hrs by two-fold broth microdilution assay; how it was run: as §3
Talaromyces funiculosus = experiment: Antifungal activity against Penicillium funiculosum FNSST 3724 assessed as diameter of zone of inhibition at 250 ug/disc after 72 hrs by disc diffusion method; conditions: FNSST 3724, 72 h, read-out: DIZ; how it was run: as §1
Kluyvera intermedia = experiment: Antibacterial activity against TEM-1/SHV-12/[…] expressing Enterobacter intermedius isolate 243 after 18 to 24 hrs by two-fold broth microdilution assay; how it was run: as §3
Enterobacter cloacae [20] = experiment: Antibacterial activity against TEM-1/SHV-12 expressing Enterobacter cloacae isolate 306 after 18 to 24 hrs by two-fold broth microdilution assay
Escherichia coli [21] = experiment: Antibacterial activity against […] expressing Escherichia coli isolate 235 after 18 to 24 hrs by two-fold broth microdilution assay; how it was run: as §4
Enterobacter cloacae [22] = experiment: Antibacterial activity against CTX-15 expressing Enterobacter cloacae isolate 51 after 18 to 24 hrs by two-fold broth microdilution assay
Klebsiella pneumoniae [23] = experiment: Antibacterial activity against TEM-1/SHV-12 expressing Klebsiella pneumoniae isolate 303 after 18 to 24 hrs by two-fold broth microdilution assay; how it was run: as §3
Acinetobacter baumannii [24] = experiment: Ratio of imipenem MIC to compound MIC for Acinetobacter baumannii isolate 170
Acinetobacter baumannii [25] = experiment: Ratio of meropenem MIC to compound MIC for Acinetobacter baumannii isolate 170
Aeromonas hydrophila [26] = experiment: Ratio of gentamicin MIC to compound MIC for Aeromonas hydrophila FNSST 014
Escherichia coli [27] = experiment: Antibacterial activity against TEM-1/SHV-12 expressing Escherichia coli isolate 237 after 18 to 24 hrs by two-fold broth microdilution assay; how it was run: as §4
Aeromonas hydrophila [28] = experiment: Antibacterial activity against TEM-1/SHV-12 expressing Aeromonas hydrophila isolate 268 after 18 to 24 hrs by two-fold broth microdilution assay; how it was run: as §3
Enterobacter cloacae [29] = experiment: Antibacterial activity against TEM-1/CTX-M-15 expressing Enterobacter cloacae isolate 62 after 18 to 24 hrs by two-fold broth microdilution assay
Pseudomonas aeruginosa [30] = experiment: Ratio of imipenem MIC to compound MIC for Pseudomonas aeruginosa isolate 197
Pseudomonas aeruginosa [31] = experiment: Antibacterial activity against GIM-1 expressing Pseudomonas aeruginosa isolate 197 after 18 to 24 hrs by two-fold broth microdilution assay; how it was run: as §3
Acinetobacter baumannii [32] = experiment: Antibacterial activity against SIM-1 expressing Acinetobacter baumannii isolate 170 after 18 to 24 hrs by two-fold broth microdilution assay; how it was run: as §4
Escherichia coli [33] = experiment: Antibacterial activity against […] expressing Escherichia coli isolate 4024 after 18 to 24 hrs by two-fold broth microdilution assay; how it was run: as §4
Aeromonas caviae [34] = experiment: Antibacterial activity against […] expressing Aeromonas caviae isolate 258 after 18 to 24 hrs by two-fold broth microdilution assay; how it was run: as §3
Klebsiella pneumoniae [35] = experiment: Ratio of gentamicin MIC to compound MIC for Klebsiella pneumoniae FNSST 011
Aeromonas caviae [36] = experiment: Antibacterial activity against TEM-1/CTX-M-15 expressing Aeromonas caviae isolate 260 after 18 to 24 hrs by two-fold broth microdilution assay; how it was run: as §3
Pseudomonas aeruginosa [37] = experiment: Ratio of meropenem MIC to compound MIC for Pseudomonas aeruginosa isolate 197
[38] = system: Stenotrophomonas maltophilia; experiment: Antibacterial activity against […] expressing Stenotrophomonas maltophilia isolate 125 after 18 to 24 hrs by two-fold broth microdilution assay; how it was run: as §3

Compound: Cc1ccc(-[n+]2ccn(Cc3ccccc3)c2/C=N/O)cc1.[Br-]
- zone of inhibition at 250 µg/disc (Aspergillus fumigatus): 20.3 mm
- zone of inhibition at 250 µg/disc (Clostridium perfringens [1]): 20.7 mm
- zone of inhibition at 250 µg/disc (Pseudomonas aeruginosa [2]): 20.6 mm
- MIC (Klebsiella pneumoniae [3]): 12.5 µg/mL
- MIC (Aeromonas hydrophila [4]): 12.5 µg/mL
- MIC (Staphylococcus aureus [5]): 6.25 µg/mL
- Ratio (Pseudomonas aeruginosa [6]): 450
- Ratio (Pseudomonas aeruginosa [7]): 115
- zone of inhibition at 250 µg/disc (Klebsiella pneumoniae [8]): 16.3 mm
- zone of inhibition at 250 µg/disc (Bacillus cereus [9]): 12.2 mm
- zone of inhibition at 250 µg/disc (Enterococcus faecalis [10]): 14.5 mm
- zone of inhibition at 250 µg/disc (Aeromonas hydrophila [11]): 16.6 mm
- zone of inhibition at 250 µg/disc (Candida albicans): 20.8 mm
- Ratio (Escherichia coli [12]): 2.5
- zone of inhibition at 250 µg/disc (Escherichia coli [13]): 17.7 mm
- zone of inhibition at 250 µg/disc (Staphylococcus aureus [14]): 18.4 mm
- MIC (Bacillus cereus [15]): 12.5 µg/mL
- MIC (Pseudomonas aeruginosa [16]): 0.14 µg/mL
- MIC (Escherichia coli [17]): 3.12 µg/mL
- MIC (Clostridium perfringens [18]): 25 µg/mL
- MIC (Enterococcus faecalis [19]): 25 µg/mL
- zone of inhibition at 250 µg/disc (Talaromyces funiculosus): 18.4 mm

Compound: O/N=C/c1n(Cc2ccccc2)cc[n+]1-c1ccc(F)cc1.[Br-]
- zone of inhibition at 250 µg/disc (Aspergillus fumigatus): 19.4 mm
- zone of inhibition at 250 µg/disc (Clostridium perfringens [1]): 11.4 mm
- zone of inhibition at 250 µg/disc (Pseudomonas aeruginosa [2]): 15.9 mm
- MIC (Kluyvera intermedia): 6.25 µg/mL
- MIC (Enterobacter cloacae [20]): 6.25 µg/mL
- MIC (Klebsiella pneumoniae [3]): 1.56 µg/mL
- MIC (Escherichia coli [21]): 6.25 µg/mL
- MIC (Aeromonas hydrophila [4]): 12.5 µg/mL
- MIC (Enterobacter cloacae [22]): 6.25 µg/mL
- MIC (Staphylococcus aureus [5]): 6.25 µg/mL
- MIC (Klebsiella pneumoniae [23]): 12.5 µg/mL
- Ratio (Acinetobacter baumannii [24]): 20
- Ratio (Pseudomonas aeruginosa [6]): 2.5
- Ratio (Acinetobacter baumannii [25]): 20
- Ratio (Aeromonas hydrophila [26]): 2.5
- MIC (Escherichia coli [27]): 3.12 µg/mL
- MIC (Aeromonas hydrophila [28]): 12.5 µg/mL
- zone of inhibition at 250 µg/disc (Klebsiella pneumoniae [8]): 14.7 mm
- zone of inhibition at 250 µg/disc (Bacillus cereus [9]): 18.3 mm
- MIC (Enterobacter cloacae [29]): 6.25 µg/mL
- zone of inhibition at 250 µg/disc (Enterococcus faecalis [10]): 19.6 mm
- Ratio (Pseudomonas aeruginosa [30]): 20
- zone of inhibition at 250 µg/disc (Aeromonas hydrophila [11]): 16.5 mm
- zone of inhibition at 250 µg/disc (Candida albicans): 21.9 mm
- Ratio (Escherichia coli [12]): 2.5
- MIC (Pseudomonas aeruginosa [31]): 0.39 µg/mL
- zone of inhibition at 250 µg/disc (Escherichia coli [13]): 15.3 mm
- zone of inhibition at 250 µg/disc (Staphylococcus aureus [14]): 19.9 mm
- MIC (Acinetobacter baumannii [32]): 0.78 µg/mL
- MIC (Bacillus cereus [15]): 6.25 µg/mL
- MIC (Escherichia coli [33]): 1.56 µg/mL
- MIC (Aeromonas caviae [34]): 12.5 µg/mL
- MIC (Pseudomonas aeruginosa [16]): 25 µg/mL
- Ratio (Klebsiella pneumoniae [35]): 2.5
- MIC (Aeromonas caviae [36]): 12.5 µg/mL
- MIC (Escherichia coli [17]): 12.5 µg/mL
- MIC (Clostridium perfringens [18]): 25 µg/mL
- MIC (Enterococcus faecalis [19]): 6.25 µg/mL
- Ratio (Pseudomonas aeruginosa [37]): 20
- MIC [38]: 12.5 µg/mL
- zone of inhibition at 250 µg/disc (Talaromyces funiculosus): 17.9 mm
